Test results as given in ChEMBL document CHEMBL1777776, “Identification of 2-mercaptohexanoic acids as dual inhibitors of 5-lipoxygenase and microsomal prostaglandin E₂ synthase-1” (Bioorg Med Chem, 2011).
Calls of active or inactive are those of the source. The calls are words filed in the database; no cut-off is given here.

Key:
[1] = molecular target: T1, Polyunsaturated fatty acid 5-lipoxygenase (Homo sapiens, UniProt P09917); assay: Inhibition of human recombinant 5-lipoxygenase expressed in Escherichia coli BL21 assessed as enzyme product formation using arachidonic acid as substrate after 10 mins by RP-HPLC analysis
T1 sequence (P09917 whole entry): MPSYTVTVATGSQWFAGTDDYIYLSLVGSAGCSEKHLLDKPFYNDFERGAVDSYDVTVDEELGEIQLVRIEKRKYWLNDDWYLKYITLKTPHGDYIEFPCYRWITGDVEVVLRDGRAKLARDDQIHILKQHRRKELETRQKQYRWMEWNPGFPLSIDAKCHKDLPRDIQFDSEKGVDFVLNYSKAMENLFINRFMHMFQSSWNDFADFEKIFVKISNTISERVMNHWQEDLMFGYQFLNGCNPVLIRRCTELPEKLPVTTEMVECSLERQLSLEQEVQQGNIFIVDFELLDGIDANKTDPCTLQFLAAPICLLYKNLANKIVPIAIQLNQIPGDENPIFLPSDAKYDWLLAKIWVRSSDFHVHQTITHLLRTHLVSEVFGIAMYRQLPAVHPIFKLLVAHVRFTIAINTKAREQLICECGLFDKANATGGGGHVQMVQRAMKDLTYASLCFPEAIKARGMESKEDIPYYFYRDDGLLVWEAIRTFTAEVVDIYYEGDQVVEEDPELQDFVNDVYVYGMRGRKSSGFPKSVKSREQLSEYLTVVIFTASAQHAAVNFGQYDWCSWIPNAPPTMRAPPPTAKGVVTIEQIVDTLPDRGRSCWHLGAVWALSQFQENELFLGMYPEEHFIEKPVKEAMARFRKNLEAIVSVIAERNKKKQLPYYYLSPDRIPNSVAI
Procedure, shortened: (§1)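 Human 5-LO expressed in E. coli BL21 (pT3-5LO), affinity-purified and used at once. 0.5 µg enzyme in 1 ml PBS/EDTA with 1 mM ATP preincubated with compound 5–10 min at 4 °C, then warmed 30 s at 37 °C. Reaction started with 2 mM CaCl₂ and AA (routinely 20 µM), with or without 1 µM 13(S)-HpODE. Run 10 min at 37 °C, stopped with ice-cold methanol, products analysed by HPLC. Washout: 10-fold dilution (10 to 1 µM).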

[2] = molecular target: T1, Polyunsaturated fatty acid 5-lipoxygenase; assay: Inhibition of 5-lipoxygenase in A23187-stimulated human PMNL assessed as enzyme product formation preincubated 15 mins by RP-HPLC analysis in presence of exogenous arachidonic acid
Procedure, shortened: (§2)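 Freshly isolated human PMNL (5 × 10⁶/ml PGC buffer: PBS pH 7.4, 1 mg/ml glucose, 1 mM CaCl₂) preincubated with compound 15 min at 37 °C. Stimulated with 2.5 µM A23187 plus exogenous AA for 10 min at 37 °C. Stopped with methanol, PGB₁ added as internal standard, lipoxygenase products analysed by HPLC. Mean of n = 3–5.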

A549 = assay: Cytotoxicity against human A549 cells assessed as cell viability at 10 uM after 16 hrs by MTT assay; format: cell-based; details: a549, 5 h, in the assay text read “5 hrs” for “16 hrs”
Procedure, shortened: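 A549 cells plated at 4 × 10⁴ cells per well, incubated 16 h at 37 °C, 5% CO₂, then exposed to 10 µM compound or DMSO (≤0.3% final) for 5 h. MTT added for 4 h, formazan solubilized with SDS in 20 mM HCl, absorbance at 595 nm read relative to vehicle-treated cells.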

Prostaglandin E synthase = molecular target: T2, Prostaglandin E synthase (Homo sapiens, UniProt O14684); assay: Inhibition of mPGES-1 in human IL-1beta-stimulated A549 cell microsomes assessed as reduction of PGE2 formation from PGH2 after 15 mins; design: species or system Microsome
T2 sequence (O14684 whole entry): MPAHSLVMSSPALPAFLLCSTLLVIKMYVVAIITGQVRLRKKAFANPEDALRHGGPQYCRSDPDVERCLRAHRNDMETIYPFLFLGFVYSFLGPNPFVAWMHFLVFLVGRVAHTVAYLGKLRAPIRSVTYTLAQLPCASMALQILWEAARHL
Procedure, shortened: (§3)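 Microsomes from A549 cells stimulated 72 h with IL-1β (1 ng/ml), diluted to 50 µg/ml in 0.1 M potassium phosphate pH 7.4 with 2.5 mM glutathione. Preincubated with compound (1% DMSO final) 15 min at 4 °C. Reaction started with 20 µM PGH₂, run 1 min at 4 °C, stopped with FeCl₂/citric acid containing 11β-PGE₂; PGE₂ quantified. Mean of n = 3–5.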

[3] = molecular target: T3, Prostaglandin E synthase (Homo sapiens) (UniProt O14684); assay: Inhibition of mPGES-1 in human IL-1beta-stimulated A549 cell microsomes assessed as residual activity by measuring reduction of PGE2 formation from PGH2 at 10 uM after 15 mins; details: Microsome; procedure, shortened: as §3
T3 sequence (whole entry): T2 sequence (O14684 whole entry)

[4] = molecular target: T4, Polyunsaturated fatty acid 5-lipoxygenase (Homo sapiens) (UniProt P09917); assay: Inhibition of human recombinant 5-lipoxygenase expressed in Escherichia coli BL21 assessed as residual activity by measuring enzyme product formation using arachidonic acid as substrate at 10 uM after 10 mins by RP-HPLC analysis; procedure, shortened: as §1
T4 sequence (whole entry): T1 sequence (P09917 whole entry)

[5] = molecular target: T4, Polyunsaturated fatty acid 5-lipoxygenase (Homo sapiens); assay: Inhibition of 5-lipoxygenase in A23187-stimulated human PMNL assessed as residual activity by measuring enzyme product formation at 10 uM preincubated 15 mins by RP-HPLC analysis in presence of exogenous arachidonic acid; procedure, shortened: as §2
[6] = molecular target: T5, Prostaglandin G/H synthase 2 (Homo sapiens) (UniProt P35354); assay: Inhibition of human recombinant COX2 assessed as residual activity at 10 uM after 5 mins
T5 sequence (whole entry): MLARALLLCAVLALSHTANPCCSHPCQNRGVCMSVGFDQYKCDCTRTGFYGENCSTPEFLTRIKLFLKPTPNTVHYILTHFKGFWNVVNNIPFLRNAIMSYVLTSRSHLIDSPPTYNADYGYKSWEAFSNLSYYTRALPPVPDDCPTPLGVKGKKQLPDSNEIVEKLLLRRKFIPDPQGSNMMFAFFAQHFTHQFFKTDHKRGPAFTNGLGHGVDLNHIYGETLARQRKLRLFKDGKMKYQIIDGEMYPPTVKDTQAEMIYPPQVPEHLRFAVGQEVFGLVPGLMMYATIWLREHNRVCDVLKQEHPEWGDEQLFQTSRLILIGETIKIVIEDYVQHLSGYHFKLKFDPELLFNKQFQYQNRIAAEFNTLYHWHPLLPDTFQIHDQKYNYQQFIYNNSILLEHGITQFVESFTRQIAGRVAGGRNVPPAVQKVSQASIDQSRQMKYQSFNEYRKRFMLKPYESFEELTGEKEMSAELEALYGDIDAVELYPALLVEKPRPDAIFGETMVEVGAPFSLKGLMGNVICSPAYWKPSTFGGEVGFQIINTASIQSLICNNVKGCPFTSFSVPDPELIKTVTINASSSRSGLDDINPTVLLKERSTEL
Procedure, shortened: (§4)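 Ovine COX-1 (50 units) or human recombinant COX-2 (20 units) in 1 ml 100 mM Tris pH 8 with 5 mM glutathione, 5 µM haemoglobin and 100 µM EDTA. Preincubated with 10 µM compound 5 min at 4 °C, warmed 60 s at 37 °C. Started with AA (5 µM for COX-1, 2 µM for COX-2), run 5 min at 37 °C. 12-HHT extracted and analysed by HPLC. n = 3.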

[7] = molecular target: T6, Prostaglandin G/H synthase 1 (Ovis aries) (UniProt P05979); assay: Inhibition of ovine COX1 assessed as residual activity at 10 uM after 5 mins; procedure, shortened: as §4
T6 sequence (whole entry): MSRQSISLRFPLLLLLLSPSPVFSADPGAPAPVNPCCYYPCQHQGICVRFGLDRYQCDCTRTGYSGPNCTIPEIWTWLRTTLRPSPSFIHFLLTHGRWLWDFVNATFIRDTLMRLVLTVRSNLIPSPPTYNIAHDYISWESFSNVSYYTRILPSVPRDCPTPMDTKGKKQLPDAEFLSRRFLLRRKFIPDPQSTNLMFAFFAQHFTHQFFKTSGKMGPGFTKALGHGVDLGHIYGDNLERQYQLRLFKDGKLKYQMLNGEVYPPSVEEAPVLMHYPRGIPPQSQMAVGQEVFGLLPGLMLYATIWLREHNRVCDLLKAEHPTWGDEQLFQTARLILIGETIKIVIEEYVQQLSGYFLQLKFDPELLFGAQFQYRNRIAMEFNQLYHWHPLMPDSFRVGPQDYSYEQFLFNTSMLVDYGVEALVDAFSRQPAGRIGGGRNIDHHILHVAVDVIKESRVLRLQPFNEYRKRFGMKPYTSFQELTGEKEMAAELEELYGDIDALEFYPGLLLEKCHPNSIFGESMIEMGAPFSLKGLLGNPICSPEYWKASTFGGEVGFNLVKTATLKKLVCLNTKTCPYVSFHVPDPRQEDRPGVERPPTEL

IC50 [1] [µM] | IC50 [2] [µM] | IC50 (Prostaglandin E synthase) [µM] | Activity [3] [%] | Activity [4] [%] | Activity [5] [%] | inhibition [6] | Activity [7] [%] | inhibition [3] | SMILES | Activity (A549)
7.8 | 1.6 | 4.1 |  |  |  |  |  |  | CCCCC(Sc1ccc(OCCCOc2ccccc2C(C)C)cc1)C(=O)O (centres undefined) | Non-toxic
> 10 | 4.8 | > 10 | 58 | 79.3 |  |  |  |  | CCCCC(Sc1ccc(OCCCOc2cccc(C)c2)cc1)C(=O)O (centres undefined) | Non-toxic
> 10 | 9.5 | > 10 | 81.9 | 69.4 |  |  |  |  | CCCCC(Sc1ccc(OCCCOc2ccccc2)cc1)C(=O)O (centres undefined) | Non-toxic
> 10 | 1.6 | > 10 | 28.3 | 88.9 |  |  |  |  | CCCC/C(=C\c1ccc(OCCCOc2cccc(C)c2C)cc1)C(=O)O | Non-toxic
> 10 | 5.2 | 9.3 |  | 67.6 |  |  |  |  | CCCCC(Sc1ccc(OCCCOc2ccc(C)cc2)cc1)C(=O)O (centres undefined) | Non-toxic
> 10 | > 10 |  |  | 83 | 91.5 |  |  |  | CCCCC(Sc1ccc(OCCCOc2ccc(-c3ccccc3)cc2)cc1)C(=O)OCC (centres undefined) | Non-toxic
> 10 | 4.8 | > 10 | 59.1 | 67.7 |  |  |  |  | CCCCC(Sc1ccc(OCCCOc2cccc(OC)c2)cc1)C(=O)O (centres undefined) | Non-toxic
2 | 1.5 | 1.7 |  |  |  | inactive | 71.3 |  | CCCCC(Sc1ccc(OCCCOc2ccc(Cl)c(C(F)(F)F)c2)cc1)C(=O)O (centres undefined) | Non-toxic
> 10 | 2 | 7.1 |  | 70.8 |  |  |  |  | CCCCC(Cc1ccc(OCCCOc2cccc(C)c2C)cc1)C(=O)O (centres undefined) | Non-toxic
6 | 1.4 | 2.7 |  |  |  |  |  |  | CCCCC(Sc1ccc(OCCCOc2cccc(C(C)C)c2)cc1)C(=O)O (centres undefined) | Non-toxic
> 10 | > 10 | > 10 | 75.4 | 72.4 | 69.6 |  |  |  | Cc1cccc(OCCCOc2ccc(SCC(=O)O)cc2)c1C | Non-toxic
> 10 | 4.8 | 8.8 |  | 58.3 |  |  |  |  | CCCCC(Sc1ccc(OCCCOc2ccccc2C)cc1)C(=O)O (centres undefined) | Non-toxic
9.8 | 1.6 | 2 |  |  |  |  |  |  | CCCCC(Sc1ccc(OCCCOc2cccc(C(F)(F)F)c2)cc1)C(=O)O (centres undefined) | Non-toxic
> 10 | > 10 | > 10 | 83.9 | 81.8 | 80 |  |  |  | Cc1cccc(OCCCOc2ccc(CCC(=O)O)cc2)c1C | Non-toxic
> 10 | > 10 |  |  | 79.4 | 87.4 |  |  |  | CCCCC(Sc1ccc(OCCCOc2cccc3c2CCCC3)cc1)C(=O)OCC (centres undefined) | Non-toxic
> 10 | > 10 | > 10 | 88.3 | 79.4 | 57.4 |  |  |  | CCCCC(Sc1ccc(OCCCOc2ccccc2OC)cc1)C(=O)O (centres undefined) | Non-toxic
8.8 | 3 | 2.9 |  |  |  |  |  |  | CCCCC(Sc1ccc(OCCCOc2cccc(C)c2C)cc1)C(=O)O (centres undefined) | Non-toxic
8.2 | 2 | 4.6 |  |  |  |  |  |  | CCCC[C@H](Sc1ccc(OCCCOc2cccc(C)c2C)cc1)C(=O)O | Non-toxic
10 | 1.1 | 4.2 |  |  |  |  |  |  | CCCC[C@@H](Sc1ccc(OCCCOc2cccc(C)c2C)cc1)C(=O)O | Non-toxic
> 10 | > 10 | > 10 |  | 59 | 92.2 |  |  | inactive | CCCCC(Sc1ccc(OCCCOc2ccc3ncccc3c2)cc1)C(=O)O (centres undefined) | Non-toxic
> 10 | > 10 | 9.4 |  | 59.2 | 79.3 |  |  |  | CCCCC(Sc1ccc(OCCCOc2ccc(Cl)cc2OC)cc1)C(=O)O (centres undefined) | Non-toxic
> 10 | 0.8 | > 10 | 83.9 | 68.3 |  |  |  |  | CCCCC(Sc1ccc(OCCCOc2ccc3ncccc3c2)cc1)C(=O)OCC (centres undefined) | Non-toxic
